Source: ChEMBL document CHEMBL1275590, “Novel arylimidamides for treatment of visceral leishmaniasis” (Antimicrob Agents Chemother, 2010)
The source made the active and inactive calls. The rule behind the calls is not given here.

What was measured:
[1] = test system: Leishmania donovani; test: Antileishmanial activity against Leishmania donovani axenic amastigotes; type: functional, organism-based
[2] = test system: Leishmania donovani; test: Antileishmanial activity against intracellular Leishmania donovani LV82 amastigotes; type: functional, organism-based
In short: (§1)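 CD-1 mouse peritoneal macrophages, 5 × 10^4 cells/well in RPMI 1640 + 10% heat-inactivated FBS, adhered overnight. Infected overnight with stationary-phase LV82 promastigotes (5:1 parasite:macrophage), 37°C, 5% CO2. Medium then replaced with compound or vehicle for 72 h at 37°C. Methanol-fixed, Giemsa-stained; % infected macrophages counted at ×1,000. IC50 by four-parameter logistic nonlinear regression.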

[3] = test system: Leishmania amazonensis; test: Antileishmanial activity against intracellular Leishmania amazonensis amastigotes; type: functional, organism-based
[4] = test system: Leishmania donovani; test: Antileishmanial activity against intracellular Leishmania donovani LV82 amastigotes infected in CD-1 mouse peritoneal macrophage; type: functional, organism-based; in short: as §1
[5] = test system: Leishmania donovani; test: Antileishmanial activity against antimony resistant Leishmania donovani MC4-R infected in mouse J774 macrophage; type: functional, organism-based
[6] = test system: Leishmania donovani; test: Antileishmanial activity against antimony resistant Leishmania donovani MC8-R infected in mouse J774 macrophage; type: functional, organism-based
[7] = test system: Leishmania donovani; test: Antileishmanial activity against Leishmania donovani promastigotes in ip dosed BALB/c mouse assessed as inhibition of liver parasitemia; type: functional, organism-based
In short: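 Murine VL model in L. donovani-infected mice. Compounds were dissolved in water and given i.p. or p.o. once daily for 5 days (4 days for one i.p. regimen). Liver parasitemia was compared with untreated controls by unpaired Student's t test, P ≤ 0.05.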

[8] = AUC (0 to infinity) in Swiss Webster mouse at 1 mg/kg, iv by HPLC-MS/MS analysis; type: ADME, organism-based; parameters: time infinity, dose 1 mg/kg, route intravenous; settings: plasma
In short: (§2)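 Male Swiss Webster mice, n = 3 per time point. For i.v., the compound was dissolved in sterile water, diluted 1:1 with 2× saline, and given as a tail-vein bolus over ~10–20 s. For p.o., it was given by gavage in sterile water. Dose volume was 5 ml/kg. Terminal plasma was taken from 5 min to 72 h and measured by HPLC-MS/MS (calibration 2.5–10,000 nM). Parameters came from noncompartmental analysis.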

[9] = Cmax in Swiss Webster mouse at 1 mg/kg, iv by HPLC-MS/MS analysis; type: ADME, organism-based; parameters: dose 1 mg/kg, route intravenous; settings: in vivo; in short: as §2
[10] = Clearance in Swiss Webster mouse at 1 mg/kg, iv by HPLC-MS/MS analysis; type: ADME, organism-based; parameters: dose 1 mg/kg, route intravenous; settings: in vivo; in short: as §2
[11] = test system: Mus musculus; test: Hepatotoxicity in BALB/c mouse assessed as AST level in serum at 20 mg/kg/day, iv administered for five days (Rvb= 65 U/L); type: toxicity, organism-based; parameters: route intravenous; settings: in vivo
[12] = test system: Mus musculus; test: Hepatotoxicity in BALB/c mouse assessed as ALT level in serum at 5 mg/kg/day, iv administered for five days (Rvb= 34 U/L); type: toxicity, organism-based; parameters: route intravenous; settings: in vivo
[13] = test system: Mus musculus; test: Hepatotoxicity in BALB/c mouse assessed as ALT level in serum at 20 mg/kg/day, iv administered for five days (Rvb= 34 U/L); type: toxicity, organism-based; parameters: route intravenous; settings: in vivo
[14] = test system: Mus musculus; test: Hepatotoxicity in BALB/c mouse assessed as AST level in serum at 25 mg/kg/day, po administered for five days (Rvb= 70 U/L); type: toxicity, organism-based; parameters: route oral; settings: in vivo
[15] = test system: Mus musculus; test: Renal toxicity in BALB/c mouse assessed as blood urea nitrogen level in serum at 5 mg/kg/day, iv administered for five days (Rvb= 20 mg/dl); type: organism-based; parameters: route intravenous; settings: in vivo
In short: (§3)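 Female BALB/c mice (n = 5 per dose), dosed once daily for 5 consecutive days p.o. (20 ml/kg) or i.v. (10 ml/kg) with compound in sterile water, prepared fresh daily under yellow light. Vehicle controls n = 5 per route. Clinical observations, body weights, serum chemistry and hematology on day 6 before necropsy; histopathology of formalin-fixed tissues. Chemistry analysed by one-way ANOVA with Dunnett's posttest.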

[16] = test system: Mus musculus; test: Renal toxicity in BALB/c mouse assessed as blood urea nitrogen level in serum at 20 mg/kg/day, iv administered for five days (Rvb= 20 mg/dl); type: organism-based; parameters: route intravenous; settings: in vivo; in short: as §3
[17] = test system: Mus musculus; test: Hepatotoxicity in BALB/c mouse assessed as alkaline phosphatase level in serum at 5 mg/kg/day, iv administered for five days (Rvb= 134 U/L); type: toxicity, organism-based; parameters: route intravenous; settings: in vivo
[18] = test system: Mus musculus; test: Renal toxicity in BALB/c mouse assessed as phosphorus level in serum at 5 mg/kg/day, iv administered for five days (Rvb= 6.1 mg/dl); type: organism-based; parameters: route intravenous; settings: in vivo; in short: as §3
[19] = test system: Mus musculus; test: Hepatotoxicity in BALB/c mouse assessed as alkaline phosphatase level in serum at 25 mg/kg/day, po administered for five days (Rvb= 129 U/L); type: toxicity, organism-based; parameters: route oral; settings: in vivo
[20] = test system: Mus musculus; test: Hepatotoxicity in BALB/c mouse assessed as alkaline phosphatase level in serum at 50 mg/kg/day, po administered for five days (Rvb= 129 U/L); type: toxicity, organism-based; parameters: route oral; settings: in vivo
[21] = test system: Mus musculus; test: Hepatotoxicity in BALB/c mouse assessed as phosphorus level in serum at 25 mg/kg/day, po administered for five days (Rvb= 5.3 mg/dl); type: toxicity, organism-based; parameters: route oral; settings: in vivo
[22] = test system: Mus musculus; test: Renal toxicity in BALB/c mouse assessed as phosphorus level in serum at 50 mg/kg/day, po administered for five days (Rvb= 5.3 mg/dl); type: organism-based; parameters: route oral; settings: in vivo; in short: as §3
[23] = Half life in human liver microsome by HPLC-MS/MS analysis in presence of 0.1 uM NADPH; type: ADME; settings: liver microsomes
In short: (§4)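 Pooled liver microsomes with NADPH. Substrate at final 0.1, 1.0 and 10 μM with 0.5% DMSO, incubated up to 60 min at 37°C. Reactions were stopped with 7:1 methanol-water containing 0.1% TFA and 30 nM internal standard. Remaining substrate was measured by HPLC-MS/MS, and t1/2 came from a one-phase exponential decay fit.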

[24] = Half life in human liver microsome by HPLC-MS/MS analysis in presence of 1 uM NADPH; type: ADME; settings: liver microsomes; in short: as §4
[25] = Half life in rat liver microsome by HPLC-MS/MS analysis in presence of 0.1 uM NADPH; type: ADME; settings: liver microsomes
In short: (§5)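 Pooled liver microsomes (human, mouse, rat) with NADPH. Substrate added from DMSO to final 0.1, 1.0 or 10 μM, with 0.5% (vol/vol) organic solvent. Incubated at 37°C for up to 60 min. Stopped with 2 volumes of 7:1 methanol-water containing 0.1% TFA and 30 nM internal standard, then centrifuged. Remaining substrate was measured by HPLC-MS/MS, and t1/2 was obtained by one-phase exponential decay fit (t1/2 = 0.693/k).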

[26] = Half life in rat liver microsome by HPLC-MS/MS analysis in presence of 1 uM NADPH; type: ADME; settings: liver microsomes; in short: as §5
[27] = Half life in mouse liver microsome by HPLC-MS/MS analysis in presence of 0.1 uM NADPH; type: ADME; settings: liver microsomes; in short: as §5
[28] = Half life in mouse liver microsome by HPLC-MS/MS analysis in presence of 1 uM NADPH; type: ADME; settings: liver microsomes; in short: as §5
[29] = Half life in mouse liver microsome by HPLC-MS/MS analysis in presence of 10 uM NADPH; type: ADME; settings: liver microsomes; in short: as §5
[30] = Half life in golden Syrian hamster liver microsome by HPLC-MS/MS analysis in presence of 10 uM NADPH; type: ADME, Mesocricetus auratus; settings: liver microsomes; in short: as §4

| SMILES | IC50 [1] | IC50 [2] | IC50 [3] | IC50 [4] | IC50 [5] | IC50 [6] | Activity [7] | AUC(0-inf) [8] | Cmax [9] | clearance [10] | Activity [11] | Activity [12] | Activity [13] | Activity [14] | Activity [15] | Activity [16] | Activity [17] | Activity [18] | Activity [19] | Activity [20] | further results |
| --- | --- | --- | --- | --- | --- | --- | --- | --- | --- | --- | --- | --- | --- | --- | --- | --- | --- | --- | --- | --- | --- |
| CCOc1cc(NC(=N)c2ccccn2)ccc1-c1ccc(-c2ccc(NC(=N)c3ccccn3)cc2OCC)o1 | 500 nM | 18 nM | 120 nM | 4500 nM | 150 nM | 160 nM | Active | 0.56 µM·h | 370 nM | 45 mL/min/kg | 89 U/L | 43 U/L | 57 U/L | 67 U/L | 18 mg/dL | 27 mg/dL | 113 U/L | 7.1 mg/dL | 136 U/L | 130 U/L | Activity [21]: 6.9 mg/dL; Activity [22]: 7.2 mg/dL; half-life [23]: > 2 h; half-life [24]: > 2 h; half-life [25]: 1.33 h; half-life [26]: > 2 h; half-life [27]: 0.25 h; half-life [28]: 0.783 h; half-life [29]: > 2 h; half-life [30]: > 2 h |
| CC(C)Oc1cc(NC(=N)c2ccccn2)ccc1-c1ccc(-c2ccc(NC(=N)c3ccccn3)cc2OC(C)C)o1 | 500 nM | 36 nM | 87 nM | 2800 nM | 76 nM | 64 nM | Active | 2.53 µM·h | 1090 nM | 9.9 mL/min/kg | 76 U/L | 36 U/L | 50 U/L | 75 U/L | 19 mg/dL | 26 mg/dL | 103 U/L | 7 mg/dL | 126 U/L | 123 U/L | Activity [21]: 7 mg/dL; Activity [22]: 8.3 mg/dL; half-life [23]: > 2 h; half-life [24]: > 2 h; half-life [25]: 1.6 h; half-life [26]: > 2 h; half-life [27]: 0.433 h; half-life [28]: > 2 h; half-life [29]: > 2 h; half-life [30]: > 2 h |
